The source made the active and inactive calls. The rule behind the calls is not given here.
Assays:
[1] = Antitumor activity against B-Raf V600E mutant expressing human LOX cells xenografted in mouse assessed as tumor growth inhibition at 30 mg/kg, QD from day 1 to day 4 measured on day 5; assay type: functional; details: read-out: TGI
Procedure, shortened: (§1)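 Nude mice bearing established LOX (B-Raf V600E) xenografts were dosed at 30 mg/kg once daily on days 1–4, with vehicle controls at 10 ml/kg. Tumor volume was measured on days 1, 3, 5, 8 and 11.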

[2] = target: T1, Serine/threonine-protein kinase B-raf (Homo sapiens, UniProt P15056, V600E); experiment: Inhibition of full-length B-Raf V600E mutant assessed as reduction in incorporation of radiolabeled phosphate from [gamma-33P]ATP into FSBA-modified wild-type MEK.
T1 sequence (P15056 2-766 V600E limits assumed): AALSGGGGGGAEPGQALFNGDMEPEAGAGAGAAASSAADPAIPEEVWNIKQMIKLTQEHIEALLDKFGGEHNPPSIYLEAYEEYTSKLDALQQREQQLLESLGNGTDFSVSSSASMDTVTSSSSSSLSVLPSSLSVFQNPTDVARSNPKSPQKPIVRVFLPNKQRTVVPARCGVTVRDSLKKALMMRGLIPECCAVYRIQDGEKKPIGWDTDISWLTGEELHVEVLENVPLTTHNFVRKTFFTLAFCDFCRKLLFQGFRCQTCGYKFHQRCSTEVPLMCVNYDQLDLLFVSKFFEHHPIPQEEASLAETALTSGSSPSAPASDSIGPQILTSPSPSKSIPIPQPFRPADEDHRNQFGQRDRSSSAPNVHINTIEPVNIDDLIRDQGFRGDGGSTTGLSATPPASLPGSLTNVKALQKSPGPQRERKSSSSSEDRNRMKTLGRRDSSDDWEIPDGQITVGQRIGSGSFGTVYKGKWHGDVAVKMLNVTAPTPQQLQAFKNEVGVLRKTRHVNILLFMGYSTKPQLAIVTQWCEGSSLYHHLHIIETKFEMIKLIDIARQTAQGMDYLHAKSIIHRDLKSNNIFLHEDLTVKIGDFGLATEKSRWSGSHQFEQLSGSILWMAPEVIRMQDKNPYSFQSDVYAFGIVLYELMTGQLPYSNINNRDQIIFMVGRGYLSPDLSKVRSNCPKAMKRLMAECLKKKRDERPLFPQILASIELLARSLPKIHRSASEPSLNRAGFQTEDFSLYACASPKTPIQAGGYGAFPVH

[3] = target: RAF proto-oncogene serine/threonine-protein kinase (Homo sapiens) (UniProt P04049); experiment: Inhibition of human C-raf at 1 uM in presence of ATP at level equals to ~ Km of ATP
[4] = target: LIM domain kinase 1 (Homo sapiens) (UniProt P53667); experiment: Inhibition of human LIMK1 at 1 uM in presence of ATP at level equals to ~ Km of ATP
[5] = Volume of distribution in mouse at 2.5 mg/kg, iv; assay type: ADME, organism-based; parameters: dose 2.5 mg/kg, route intravenous; details: in vivo
Procedure, shortened: (§2)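 Mouse intravenous pharmacokinetics at 2.5 mg/kg. Observed clearance is reported in ml/min/kg and volume of distribution in l/kg.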

[6] = AUC in mouse at 30 mg/kg, po; assay type: ADME, organism-based; parameters: dose 30 mg/kg, route oral; details: plasma
[7] = Permeability across human Caco2 cells; assay type: ADME, cell-based; details: Caco-2, read-out: permeability
Procedure, shortened: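 Caco-2 monolayer permeability is reported as a class: low <2 × 10^-6 cm/s, medium 2–8 × 10^-6 cm/s, high >8 × 10^-6 cm/s.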

[8] = target: Serine/threonine-protein kinase B-raf (Homo sapiens) (UniProt P15056); experiment: Inhibition of human B-raf at 1 uM in presence of ATP at level equals to ~ Km of ATP
[9] = Antitumor activity against B-Raf V600E mutant expressing human LOX cells xenografted in mouse assessed as tumor growth inhibition at 30 mg/kg, QD from day 1 to day 4 measured on day 8; assay type: functional; details: read-out: TGI; procedure, shortened: as §1
[10] = target: T1, Serine/threonine-protein kinase B-raf; experiment: Inhibition of full-length B-Raf V600E mutant in human MALME-3M cells assessed as reduction in basal ERK1/2 phosphorylation incubated for 1 hr; assay type: cell-based
[11] = Antitumor activity against B-Raf V600E mutant expressing human LOX cells xenografted in mouse assessed as tumor growth inhibition at 30 mg/kg, QD from day 1 to day 4 measured on day 11; assay type: functional; details: read-out: TGI; procedure, shortened: as §1
[12] = Clearance in mouse at 2.5 mg/kg, iv; assay type: ADME, organism-based; parameters: dose 2.5 mg/kg, route intravenous; details: in vivo; procedure, shortened: as §2
[13] = Oral bioavailability in mouse at 30 mg/kg; assay type: ADME, organism-based; details: in vivo
[14] = target: Tyrosine-protein kinase Fgr (Homo sapiens) (UniProt P09769); experiment: Inhibition of FGR at 1 uM
Sequence of Tyrosine-protein kinase Fgr (Homo sapiens) (P09769 2-529 limits assumed): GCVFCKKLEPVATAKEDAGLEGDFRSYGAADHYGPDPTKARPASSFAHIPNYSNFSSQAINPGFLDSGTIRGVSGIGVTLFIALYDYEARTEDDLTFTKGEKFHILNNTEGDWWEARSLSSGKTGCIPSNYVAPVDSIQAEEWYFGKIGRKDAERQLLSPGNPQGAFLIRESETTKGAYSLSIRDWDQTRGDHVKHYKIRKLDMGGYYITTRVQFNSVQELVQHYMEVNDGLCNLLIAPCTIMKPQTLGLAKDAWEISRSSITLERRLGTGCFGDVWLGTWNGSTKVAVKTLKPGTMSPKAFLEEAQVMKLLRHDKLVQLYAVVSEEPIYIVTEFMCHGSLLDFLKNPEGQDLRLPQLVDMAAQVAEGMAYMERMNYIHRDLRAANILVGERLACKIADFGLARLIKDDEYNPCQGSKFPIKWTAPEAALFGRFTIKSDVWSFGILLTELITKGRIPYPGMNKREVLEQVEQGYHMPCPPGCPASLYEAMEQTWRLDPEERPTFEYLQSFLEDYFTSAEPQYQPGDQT

[15] = target: Tyrosine-protein kinase Lck (Homo sapiens) (UniProt P06239); experiment: Inhibition of LCK at 1 uM
Sequence of Tyrosine-protein kinase Lck (Homo sapiens) (P06239 2-509 limits assumed): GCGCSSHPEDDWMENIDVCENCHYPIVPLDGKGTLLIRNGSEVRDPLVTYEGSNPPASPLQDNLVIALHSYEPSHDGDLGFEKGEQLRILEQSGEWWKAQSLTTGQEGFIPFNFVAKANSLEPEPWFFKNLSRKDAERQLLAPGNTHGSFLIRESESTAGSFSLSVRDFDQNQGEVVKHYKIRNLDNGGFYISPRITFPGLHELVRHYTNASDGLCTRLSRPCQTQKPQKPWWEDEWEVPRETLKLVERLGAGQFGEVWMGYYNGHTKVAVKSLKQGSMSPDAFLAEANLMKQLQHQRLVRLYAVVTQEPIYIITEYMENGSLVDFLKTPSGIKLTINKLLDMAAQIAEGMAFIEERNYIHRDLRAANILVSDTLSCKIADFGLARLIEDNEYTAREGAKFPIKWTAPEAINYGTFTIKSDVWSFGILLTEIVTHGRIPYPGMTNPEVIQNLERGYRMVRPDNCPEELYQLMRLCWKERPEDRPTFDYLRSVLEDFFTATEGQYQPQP

[16] = target: Vascular endothelial growth factor receptor 2 (Homo sapiens) (UniProt P35968); experiment: Inhibition of KDR at 1 uM
Sequence of Vascular endothelial growth factor receptor 2 (Homo sapiens) (P35968 whole entry): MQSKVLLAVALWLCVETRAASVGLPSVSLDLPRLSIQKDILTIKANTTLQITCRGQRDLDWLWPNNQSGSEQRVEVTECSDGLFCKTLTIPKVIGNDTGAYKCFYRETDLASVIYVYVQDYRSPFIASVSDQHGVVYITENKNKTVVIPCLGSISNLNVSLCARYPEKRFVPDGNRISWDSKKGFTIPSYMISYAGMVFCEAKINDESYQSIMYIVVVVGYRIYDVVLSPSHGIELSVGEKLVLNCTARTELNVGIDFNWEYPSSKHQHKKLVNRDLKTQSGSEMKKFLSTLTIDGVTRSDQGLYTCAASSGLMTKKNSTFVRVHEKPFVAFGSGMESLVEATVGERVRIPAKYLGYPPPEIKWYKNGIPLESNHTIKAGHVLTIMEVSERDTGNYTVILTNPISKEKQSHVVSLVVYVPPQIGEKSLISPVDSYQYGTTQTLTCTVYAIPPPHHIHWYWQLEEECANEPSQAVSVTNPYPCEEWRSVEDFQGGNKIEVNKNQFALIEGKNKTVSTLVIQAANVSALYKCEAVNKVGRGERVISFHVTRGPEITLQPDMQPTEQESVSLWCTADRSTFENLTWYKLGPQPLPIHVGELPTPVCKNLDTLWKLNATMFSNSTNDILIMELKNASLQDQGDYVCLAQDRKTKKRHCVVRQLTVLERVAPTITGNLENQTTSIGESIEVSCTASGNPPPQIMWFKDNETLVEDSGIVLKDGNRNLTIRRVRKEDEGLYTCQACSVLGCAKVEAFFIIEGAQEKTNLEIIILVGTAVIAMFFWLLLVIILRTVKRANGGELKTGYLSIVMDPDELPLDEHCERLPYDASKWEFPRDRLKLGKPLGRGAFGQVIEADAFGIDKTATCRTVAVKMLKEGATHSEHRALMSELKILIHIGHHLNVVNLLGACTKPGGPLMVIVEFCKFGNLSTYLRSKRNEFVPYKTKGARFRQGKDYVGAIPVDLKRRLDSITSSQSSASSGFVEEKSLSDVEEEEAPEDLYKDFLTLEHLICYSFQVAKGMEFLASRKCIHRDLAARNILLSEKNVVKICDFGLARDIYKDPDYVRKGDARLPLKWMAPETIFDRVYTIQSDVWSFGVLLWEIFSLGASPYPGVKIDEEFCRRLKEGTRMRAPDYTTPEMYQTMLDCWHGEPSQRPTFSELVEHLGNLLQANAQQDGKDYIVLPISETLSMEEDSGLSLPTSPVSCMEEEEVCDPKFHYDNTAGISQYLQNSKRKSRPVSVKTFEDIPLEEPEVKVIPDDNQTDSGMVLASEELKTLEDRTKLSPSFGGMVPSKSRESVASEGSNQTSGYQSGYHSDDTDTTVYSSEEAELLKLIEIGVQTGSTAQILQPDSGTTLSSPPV

[17] = target: Tyrosine-protein kinase ABL1 (Homo sapiens) (UniProt P00519); experiment: Inhibition of ABL at 1 uM
Sequence of Tyrosine-protein kinase ABL1 (Homo sapiens) (P00519 whole entry): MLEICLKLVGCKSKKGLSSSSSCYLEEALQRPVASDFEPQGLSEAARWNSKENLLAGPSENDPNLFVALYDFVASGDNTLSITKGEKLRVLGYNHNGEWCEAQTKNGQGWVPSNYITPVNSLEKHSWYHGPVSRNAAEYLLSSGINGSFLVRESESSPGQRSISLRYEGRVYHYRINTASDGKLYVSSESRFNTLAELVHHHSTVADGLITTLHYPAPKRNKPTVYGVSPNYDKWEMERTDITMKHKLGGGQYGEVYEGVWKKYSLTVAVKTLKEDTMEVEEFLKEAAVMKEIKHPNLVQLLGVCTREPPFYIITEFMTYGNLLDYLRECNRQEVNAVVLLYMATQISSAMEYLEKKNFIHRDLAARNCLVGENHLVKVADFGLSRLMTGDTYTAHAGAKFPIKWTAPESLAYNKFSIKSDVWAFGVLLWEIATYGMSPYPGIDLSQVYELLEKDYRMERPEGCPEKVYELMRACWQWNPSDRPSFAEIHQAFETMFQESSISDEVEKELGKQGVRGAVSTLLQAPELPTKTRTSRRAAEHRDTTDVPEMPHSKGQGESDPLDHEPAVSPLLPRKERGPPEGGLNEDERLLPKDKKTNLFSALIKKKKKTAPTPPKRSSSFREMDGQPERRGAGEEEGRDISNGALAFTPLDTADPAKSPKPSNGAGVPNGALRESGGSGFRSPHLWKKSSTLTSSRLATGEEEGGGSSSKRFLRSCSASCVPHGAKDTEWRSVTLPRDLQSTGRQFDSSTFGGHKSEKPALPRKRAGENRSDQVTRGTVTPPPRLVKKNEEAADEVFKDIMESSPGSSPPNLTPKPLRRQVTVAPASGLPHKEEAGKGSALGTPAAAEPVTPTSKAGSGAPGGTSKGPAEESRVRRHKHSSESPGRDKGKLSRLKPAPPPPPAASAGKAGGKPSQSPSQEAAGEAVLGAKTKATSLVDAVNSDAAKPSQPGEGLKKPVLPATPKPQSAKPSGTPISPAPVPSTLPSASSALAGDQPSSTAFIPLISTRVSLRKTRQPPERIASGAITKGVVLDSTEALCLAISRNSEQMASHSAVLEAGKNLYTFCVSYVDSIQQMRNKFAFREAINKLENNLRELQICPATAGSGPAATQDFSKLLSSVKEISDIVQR

[18] = target: Proto-oncogene tyrosine-protein kinase Src (Homo sapiens) (UniProt P12931); experiment: Inhibition of SRC at 1 uM
Sequence of Proto-oncogene tyrosine-protein kinase Src (Homo sapiens) (P12931 2-536 limits assumed): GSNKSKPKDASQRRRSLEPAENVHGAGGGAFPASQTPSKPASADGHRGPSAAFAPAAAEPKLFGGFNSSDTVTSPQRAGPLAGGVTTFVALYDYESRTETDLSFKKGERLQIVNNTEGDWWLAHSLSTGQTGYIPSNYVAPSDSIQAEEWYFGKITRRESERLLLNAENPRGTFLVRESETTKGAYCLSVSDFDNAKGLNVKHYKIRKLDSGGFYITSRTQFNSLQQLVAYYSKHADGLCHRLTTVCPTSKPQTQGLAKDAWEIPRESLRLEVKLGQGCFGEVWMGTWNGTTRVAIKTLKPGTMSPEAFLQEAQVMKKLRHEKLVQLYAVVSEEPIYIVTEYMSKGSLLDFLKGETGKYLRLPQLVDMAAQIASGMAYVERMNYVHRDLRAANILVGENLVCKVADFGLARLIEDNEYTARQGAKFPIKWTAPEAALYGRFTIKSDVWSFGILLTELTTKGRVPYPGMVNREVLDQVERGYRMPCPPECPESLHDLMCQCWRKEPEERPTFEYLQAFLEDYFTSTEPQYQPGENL

IC50 [2] [nM]	IC50 [10] [nM]	Structure (SMILES)	further results
3	27	CCCS(=O)(=O)Nc1ccc(F)c(-c2cc3cnc(NCC4CC4)nc3n(C)c2=O)c1F	inhibition in vivo at 30 mg/kg [1]: 74%; inhibition [3]: Active; inhibition [4]: > 80%; Vd [5]: 0.46 L/kg; AUC [6]: 133 µM·h; Papp [7]: > 8 ×10⁻⁶ cm/s; inhibition [8]: Active; inhibition in vivo at 30 mg/kg [9]: 96%; inhibition in vivo at 30 mg/kg [11]: 97%; clearance [12]: 3 mL/min/kg; bioavailability [13]: 33%
0.5	3	CCCS(=O)(=O)Nc1ccc(F)c(-c2cc3cnc(Nc4cccnc4)nc3n(C)c2=O)c1F	inhibition [14]: > 90%; inhibition [15]: > 90%; inhibition [16]: > 90%; inhibition [17]: > 90%; inhibition [18]: > 90%
> 10000	–	CCCS(=O)(=O)Nc1ccc(F)c(-c2cc3ccncc3[nH]2)c1F	–
–	41	CCCS(=O)(=O)Nc1ccc(F)c(-c2cc3cnc(NCCCO)nc3n(C)c2=O)c1F	Vd [5]: 20 L/kg; AUC [6]: 20 µM·h; Papp [7]: > 8 ×10⁻⁶ cm/s
13	1160	CCCS(=O)(=O)Nc1ccc(F)c(-c2cc3cnccc3n(CCc3ccccc3)c2=O)c1F	–
71	445	CCCS(=O)(=O)Nc1ccc(F)c(-c2cc3cnccc3c(=O)n2C)c1F	–
> 10000	–	CCCS(=O)(=O)Nc1ccc(F)c(-c2ccc3nc(N)ncc3c2)c1	–
3610	–	CCCS(=O)(=O)Nc1ccc(F)c(-c2ccc3ccncc3n2)c1F	–
0.5	5	CCCS(=O)(=O)Nc1ccc(F)c(-c2cc3cnc(Nc4ccccc4)nc3n(C)c2=O)c1F	inhibition [14]: > 90%; inhibition [15]: > 90%; inhibition [16]: > 90%; inhibition [17]: > 90%; inhibition [18]: > 90%
340	–	CCCS(=O)(=O)Nc1ccc(F)c(-c2ccc3ccncc3c2)c1F	–
241	703	CCCS(=O)(=O)Nc1ccc(F)c(-c2cc3cnccc3cn2)c1F	–
6	31	CCCS(=O)(=O)Nc1ccc(F)c(-c2cc3cnc(NCCO)nc3n(C)c2=O)c1F	Vd [5]: 1 L/kg; AUC [6]: 1 µM·h; Papp [7]: > 8 ×10⁻⁶ cm/s; clearance [12]: 74 mL/min/kg; bioavailability [13]: 18%
140	682	CCCS(=O)(=O)Nc1ccc(F)c(-c2ccc3nc(N)ncc3c2)c1F	–
549	–	CCCS(=O)(=O)Nc1ccc(F)c(-c2ccc3cc(N)ncc3c2)c1F	–
0.4	1	CCCS(=O)(=O)Nc1ccc(F)c(-c2cc3cnc(Nc4cnn(C)c4)nc3n(C)c2=O)c1F	inhibition [14]: > 90%; inhibition [15]: > 90%; inhibition [16]: > 90%; inhibition [17]: > 90%; inhibition [18]: > 90%
128	> 10000	CCCS(=O)(=O)Nc1ccc(C)c(-c2ccc3nc(N)ncc3c2)c1	–
10	93	CCCS(=O)(=O)Nc1ccc(F)c(-c2cc3cnc(N)nc3n(C)c2=O)c1F	–
15	73	CCCS(=O)(=O)Nc1ccc(F)c(-c2cc3cnc(NC4CCOCC4)nc3n(C)c2=O)c1F	–
9	45	CCCS(=O)(=O)Nc1ccc(F)c(-c2cc3cnc(NC)nc3n(C)c2=O)c1F	–
72	469	CCCS(=O)(=O)Nc1ccc(F)c(-c2cc3cncc(Br)c3cn2)c1F	–

Source: ChEMBL document CHEMBL2021811, “The discovery of potent and selective pyridopyrimidin-7-one based inhibitors of B-RafV600E kinase” (Bioorg Med Chem Lett, 2012)
